Source: PubChem (several laboratories)
DNA FID counter: displaces DNA intercalator in HCV helicase counter-screen; DNA fluorescent intercalator displacement, fluorescence; 0.17% of 290,000 active; inhibition, % at 7.9 µM; AID 1845; in the data active means inhibition above about 37%;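 further: higher means more ethidium bromide displaced from hairpin DNA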
PP5 primary: PP5 (human) phosphatase inhibition. purified PP5c, OMFP substrate fluorescence. inhibition, % at 6.7 µM. AID 1987. 0.18% of 320,000 active;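 active means inhibition above the campaign's mean inhibition across all tested compounds plus 3 SD, cut at about 9.5% in these data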
Target sequence (P53041 whole entry, looked up): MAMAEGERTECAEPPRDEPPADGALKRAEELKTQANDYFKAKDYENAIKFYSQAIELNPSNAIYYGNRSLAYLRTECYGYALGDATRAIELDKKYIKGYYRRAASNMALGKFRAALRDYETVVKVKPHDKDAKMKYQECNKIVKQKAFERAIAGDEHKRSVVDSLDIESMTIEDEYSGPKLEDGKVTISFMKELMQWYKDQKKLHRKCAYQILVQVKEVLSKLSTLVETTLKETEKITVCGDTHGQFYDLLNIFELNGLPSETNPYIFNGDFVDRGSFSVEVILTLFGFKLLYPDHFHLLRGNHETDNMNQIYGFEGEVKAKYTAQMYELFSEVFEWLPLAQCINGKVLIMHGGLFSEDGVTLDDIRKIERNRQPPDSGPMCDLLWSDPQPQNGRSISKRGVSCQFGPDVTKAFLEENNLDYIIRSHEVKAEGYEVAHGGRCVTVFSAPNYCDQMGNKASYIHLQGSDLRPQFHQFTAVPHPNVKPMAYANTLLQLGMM
HCV NS3 hel inh: HCV NS3 helicase inhibition; NS3 helicase DNA unwinding, Cy5 molecular beacon fluorescence; inhibition, % at 10.9 µM; 0.56% of 290,000 active; AID 1800;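 active means inhibition above the mean of all tested compounds plus 3 SD, set per campaign, cut at about 35% in these data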
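test system = hepatitis C virus NS3 helicase domain fragment enzyme | reagent = annealed dual-labelled DNA beacon duplex, ATP-started | times = 1 h at 25 °C | detection = Cy5 fluorescence, 0 and 60 min reads | read-out basis = percent inhibition from t60/t0 fluorescence ratio | control set = DMSO and thioflavine S | replication = one well per compound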
HIF activator: HIF pathway transcriptional activation. U2OS HRE-luciferase reporter, luminescence; normalized: DMSO 0%, desferrioxamine 100%. activation, % at 7.5 µM (by protocol). 0.32% of 300,000 active. AID 1910;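 active means mean activation of at least 10% of the iron chelator positive control signal, with at least half of replicates also reaching 10%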
PP1 inh: blocks human PP1-alpha phosphatase, a PP5 counter-screen; P62136; purified PP1alpha, OMFP fluorescence; inhibition, % at 6.7 µM; 0.9% of 320,000 active;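 active means inhibition above the mean inhibition of all tested compounds plus 3 SD, computed separately for each screening campaign, cut at about 15% in these data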
Large screens that a line does not name were inactive. A selection: hits, their analogues and other compounds. The true share with any hit is near 1.9%.

O=C(/C=C/c1cccs1)N1CCN(c2ccccc2)CC1	none
CC(=O)c1ccc(N(C(=O)c2csnn2)C(C(=O)NC(C)(C)C)c2cccs2)cc1 (stereo not given)	HIF activator 35
Cc1nc2ccccc2n2c(-c3ccccc3)c3c(=O)n(C)c(=O)n(C)c3c12	HIF activator 212.0
CCOC(=O)CC1(NC(=O)C2CCC(=O)N(C3CC3)C2)CCCCC1 (stereo not given)	none
COc1ccc(C2CC(c3ccccc3)=NN2c2ccc(/C=N/NC(=O)c3ccncc3)cc2)cc1 (stereo not given)	none
O=C(NCc1nc2ccccc2[nH]1)C1=C[C@H](c2coc3ccccc3c2=O)C[C@H](OCCCCO)O1	none (no result: DNA FID counter, HCV NS3 hel inh)
CSC(=NNC(=O)c1ccc(O)cc1)SC	none
CCN1CCN(C(=O)C2CCC(=O)N(CCCN3CCCC3=O)C2)CC1 (stereo not given)	none
O=C(N/N=C/c1cc(Br)ccc1O)C(c1ccncc1)N1CCOCC1 (stereo not given)	HIF activator 12.2
CCOC(=O)c1c(NC(=O)COC(=O)c2ccc(O)cc2)sc(C(=O)N(C)C)c1C	none
O=C(N/N=C(\c1ccccc1)c1ccccn1)c1cccc([N+](=O)[O-])c1	HIF activator 130.7
CCC(=O)N(CCC(c1ccc(C)cc1)c1ccco1)Cc1ccco1 (stereo not given)	none
CCCCc1c(C)nc(N)[nH]c1=O	HIF activator 20
Cc1ccccc1N(CC(=O)NC1CCCCC1)C(=O)CCC(=O)Nc1nccs1	PP1 inh 17
O=C(N/N=C\c1ccc(Cl)s1)c1ccc(Cn2cccn2)o1	none
O=C(CCC(=O)N1CCOCC1)NCc1cccc(C(F)(F)F)c1	none (no result: DNA FID counter, HCV NS3 hel inh, HIF activator)
Oc1[nH]c2ccccc2c1N=NC(=S)N1CCOCC1	HIF activator 11
CCOC(=O)c1cnc2c(CC)cccc2c1NCCCN1CCOCC1	DNA FID counter 52
Cc1ccc(S(=O)(=O)CCC(=O)Nc2nc(-c3ccncc3)cs2)cc1	none (no result: HIF activator)
Cc1cc(OCC(=O)NCC2CCC(C(=O)O)CC2)c2c(C)c(Cc3ccccc3)c(=O)oc2c1 (stereo not given)	none
CCC1CCCCN1CCCNC(=O)c1ccc(CS(=O)(=O)c2ccccc2OC)o1 (stereo not given)	none
CN(C)CCCN(CCCN(C)C)C(=S)Nc1ccc(S(=O)(=O)N2CCOCC2)cc1	DNA FID counter 37
CCN(CC)S(=O)(=O)c1cccc(C(=O)N/N=C(\C)c2ccc(O)cc2O)c1	HIF activator 12.8
COc1ccc(/C=N/NC(=O)c2nc(-c3ccccc3)n(-c3ccccc3)n2)cc1	none
Cc1cccc(OCCCN2C(=O)C(=O)c3cc(C)ccc32)c1	PP1 inh 15.9
CCc1nnc(NC(=O)c2ccc(Br)c(S(=O)(=O)N3CCOCC3)c2)s1	none
Cn1nc(-c2ccccn2)nc2c(=O)n(C)c(=O)nc1-2	PP5 primary 17, PP1 inh 41
Cc1ccc(C(=O)N/C(=C\c2ccc(-c3ccc(Cl)cc3)o2)C(=O)NCCCN(C)C)cc1	DNA FID counter 52.8
Cc1nc2sc(C(c3ccccc3)N3CCN(C)CC3)c(O)n2n1 (stereo not given)	none (no result: DNA FID counter, HCV NS3 hel inh)
O=C(c1ccccc1F)N(NC(=O)C(O)(c1ccccc1)c1ccccc1)c1ccccc1	PP1 inh 17
CCc1cc2c(=O)[nH]c(-c3ccccn3)nc2s1	HIF activator 11
O=C(Cn1cncc1-c1ccc([N+](=O)[O-])cc1)Nc1cccc2ccccc12	PP1 inh 21.3
CC1CC(c2ccccc2)n2nc(NC(=O)CCc3ccccc3)nc2N1 (stereo not given)	PP1 inh 18
CCCCn1c(=O)c2c(O)cc(=O)oc2c2ccccc21	HIF activator 21.9
CCCOc1cccc(C2C(C(=O)c3ccc(C)o3)=C(O)C(=O)N2CCN2CCOCC2)c1 (stereo not given)	none
Cc1ccc(C(=O)N/C(=C\c2ccc(-c3cccc([N+](=O)[O-])c3)o2)C(=O)NCCCN2CCOCC2)cc1	DNA FID counter 43.5
COc1cc(/C=N/N=C(N)N)ccc1OCc1ccc(Cl)cc1	none
COc1cc(C2/C(=C(\O)c3ccc4c(c3)OCCO4)C(=O)C(=O)N2Cc2ccco2)ccc1O (stereo not given)	none
O=C(c1cc2ccccc2o1)N1CCN(c2cccc(Cl)c2)CC1	none
Cc1ccc(S(=O)(=O)c2cc3c(=O)n4ccccc4nc3n(Cc3ccco3)c2=N)cc1C	none
Cc1ccc(C)c(NC(=O)C2C3C=CC(O3)C2C(=O)O)c1 (stereo not given)	none (no result: PP5 primary, PP1 inh)
CCCn1c(=NC(=O)c2c(-c3c(F)cccc3Cl)noc2C)c(C(=O)OCC)cc2c(=O)n3ccccc3nc21	HIF activator 23
COc1ccc(C)cc1S(=O)(=O)N(C)CC(=O)N1CCCC1	none
COc1ccc(C(=O)CCNc2ccc(F)cc2)cc1	HIF activator 14.2
CC1CCCN(C(=O)c2ccc(NC(=O)CC3SC(N4CCCC4)=NC3=O)cc2)C1 (stereo not given)	none (no result: DNA FID counter, HCV NS3 hel inh)
Cc1cc(C(=O)COC(=O)CC2Sc3ccccc3NC2=O)c(C)n1-c1ccc(Br)cc1 (stereo not given)	PP1 inh 17
O=C1/C(=C\c2ccco2)SC(=S)N1c1ccccc1	HCV NS3 hel inh 37.4
NS(=O)(=O)c1ccc(CCNC(=O)COc2ccc3c4c(c(=O)oc3c2)CCC4)cc1	DNA FID counter 87.6
C/C(N)=C(/C#N)C(=O)COC(=O)CNC(=O)c1ccc(Cl)cc1Cl	none
CC(C)Nc1ccc(Nc2ccnc3cc4ccccc4cc23)cc1	DNA FID counter 72.7
O=C(Cn1cnc([N+](=O)[O-])n1)N/N=C/c1cc(Cl)ccc1O	HIF activator 15
CCOC(=O)c1c(C)n(-c2ccc(C)cc2)c2ccc(OCC(O)CN3CCN(C)CC3)cc12 (stereo not given)	none (no result: PP5 primary, HIF activator, PP1 inh)
CCOC(=O)c1c(C)nc2cc(C)ccn12	HIF activator 13.6
N#C/C(=C(O)\C=C\c1ccccc1)c1nc2ccccc2[nH]1	PP1 inh 15.9
COc1ccc(/C=N/NC(=O)c2nc(-c3ccccc3)n(-c3ccccc3)n2)c(O)c1	HIF activator 19.5, PP1 inh 15.9
COC(=O)c1ccc(-n2c(C)cc(C(=O)COC(=O)CC3Sc4ccccc4NC3=O)c2C)cc1 (stereo not given)	none
Cc1nnc2sc(-c3cccc(NC(=O)c4ccc(-c5cccc(Cl)c5)o4)c3)nn12	none (no result: PP5 primary, HIF activator, PP1 inh)
O=C(CSc1nnc(CNC(=O)c2ccccc2)o1)NCc1ccccc1Cl	none
COc1ccc2[nH]c(C(=O)N/N=C/c3ccc(O)cc3O)cc2c1	HIF activator 25.1 (no result: PP5 primary, PP1 inh)
COc1cc(/C=N/N=C(/N)c2nonc2N)cc(Br)c1OCc1ccccc1C	none
CC(C)[C@H](NC(=O)c1ccco1)C(=O)OCc1cc(=O)n2c(n1)sc1ccccc12	HIF activator 20.2
COc1ccc(S(=O)(=O)NCC(=O)NCc2cc(=O)n(C)c(=O)n2C)cc1C	none
CCN=C1S/C(=C\c2cn(CC(=O)NCc3ccco3)c3ccccc23)C(=O)N1CC	PP1 inh 15.3
Cc1ccc(S(=O)(=O)N2CCOCC2)cc1C(=O)NCC1CCCCC1	none (no result: DNA FID counter, HCV NS3 hel inh, HIF activator)
CC(=O)N1CCC(=NNc2nc3ccccc3[nH]2)CC1	HIF activator 22
COc1cc(C2NCCc3c2[nH]c2ccccc32)ccc1OC(C)C (stereo not given)	DNA FID counter 37.0
O=C(CNc1cccc2ccccc12)c1ccc([N+](=O)[O-])cc1	none
CC1CN(c2nc3ccccc3nc2SCC(=O)Nc2ccc(F)cc2)CC(C)O1 (stereo not given)	none
